Data set [1] deals with Mus musculus. Put plainly: Anticonvulsant activity in ip dosed Swiss mouse assessed as protection against seizures measured at 1 hr of time to peak effect by maximal electroshock test. It counts as functional.
A short description of data set [2]: Toxicity in ip dosed Swiss mouse assessed as induction of motor performance impairment measured within 60 seconds measured at 1 hr of time to peak effect by Chimney test. The format is organism-based. The following applies: in vivo. The procedure, abridged:
(§1)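 Neurotoxicity (TD50) estimated in mice i.p. by chimney test for motor coordination impairment; protective index calculated as TD50/ED50 for each seizure model.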

In data set [3] the test system is Mus musculus. Put plainly: Anticonvulsant activity in ip dosed Swiss mouse assessed as protection against seizures measured at 1 hr of time to peak effect by subcutaneous pentylenetetrazole seizure test. It counts as functional.
Data set [4] is described as follows: Protective index, ratio of neurotoxic TD50 in Swiss mouse by Chimney test to anticonvulsant ED50 in Swiss mouse measured at 1 hr of time to peak effect by 6 Hz test by 6 Hz psychomotor seizure test. The note with it: in vivo, read-out: Ratio TD50/ED50. It counts as toxicity. The procedure, abridged:
as §1

Data set [5] concerns Mus musculus. Put plainly: Anticonvulsant activity in ip dosed Swiss mouse assessed as protection against seizures measured at 1 hr of time to peak effect by 6 Hz test by 6 Hz psychomotor seizure test. The format is functional.

The values below come from ChEMBL document CHEMBL3580554, “Design, synthesis, and anticonvulsant activity of new hybrid compounds derived from 2-(2,5-dioxopyrrolidin-1-yl)propanamides and 2-(2,5-dioxopyrrolidin-1-yl)butanamides” (J Med Chem, 2015).

For orientation: ED50 means the midpoint of the dose-response relation. The TD50 is the dose at which the toxic effect under study appears in half of the subjects. As to `CC[C@@H](C(N)=O)N1CCCC1=O`, the results for the ED50 in the data set on Mus musculus [1], in the data set with Mus musculus [3] and with Mus musculus [5] were more than 500 mg/kg, more than 500 mg/kg and 14.8 mg/kg, respectively. Besides, the TD50 at 1 h in data set [2] was more than 500 mg/kg. Also, in data set [4], the selectivity ratio at 1 h was more than 33.8.
